Data: ChEMBL document CHEMBL2034874, “5-acetyl-2-arylbenzimidazoles as antiviral agents. Part 4” (Eur J Med Chem, 2012)

Tests used:
[1] = Cytotoxicity against human MT4 cells after 96 hrs by MTT assay; assay type: cell-based
Method in brief: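 Exponentially growing MT-4 cells seeded at 1×10^5 cells/mL in RPMI-1640 with 10% FBS and incubated with serial compound dilutions at 37 °C and 5% CO2. Viability measured by MTT after 96 h. CC50 by linear regression against untreated controls.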

[2] = test system: Human immunodeficiency virus 1; test: Antiviral activity against HIV1 3B infected in human MT4 cells assessed as inhibition of virus-induced cytopathogenicity after 4 days by MTT assay; assay type: functional, organism-based; conditions: Human immunodeficiency virus 1, 3B, MT4, 96 h
Method in brief: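 MT-4 cells (1×10^4/well) in RPMI with serial compound dilutions, infected with HIV-1 IIIB at 100 CCID50 (m.o.i. 0.01). Viability measured by MTT after 4 days at 37 °C. EC50 for 50% protection from cytopathogenicity obtained by linear regression against untreated controls.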

[3] = Cytotoxicity against MDBK cells after 48 to 96 hrs by MTT assay; assay type: cell-based, Bos taurus; conditions: cattle
Method in brief: (§1)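 Mock-infected MDBK (6×10^5 cells/mL, MEM-E with 10% horse serum) or BHK (1×10^6 cells/mL, MEM-E with 10% FBS) cells incubated with serial compound dilutions at 37 °C and 5% CO2. Viability measured by MTT after 48–96 h. CC50 by linear regression against untreated controls.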

[4] = Antiviral activity against BVDV1 NADL ATCC VR-534 infected in MDBK cells assessed as inhibition of virus-induced cytopathogenicity after 3 to 4 days by MTT assay; assay type: functional, cell-based, Bovine viral diarrhea virus 1-NADL; conditions: Bovine viral diarrhea virus isolates and strains, ATCC VR-534, MDBK
Method in brief: (§2)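 BHK (5×10^4/well) or MDBK (3×10^4/well) cells grown to confluent monolayers overnight, infected at m.o.i. 0.01 in maintenance MEM-Earl with 0.5% inactivated FBS. Serially diluted compounds added after 1 h. Viability read by MTT after 3–4 days at 37 °C. Values are expressed as % of untreated controls, and EC50 is derived by linear regression. Duplicate samples.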

[5] = Cytotoxicity against BHK21 cells by MTT assay; assay type: cell-based, Mesocricetus auratus; conditions: hamster, BHK-21 cells; method in brief: as §1
[6] = test system: Yellow fever virus; test: Antiviral activity against Yellow fever virus 17D infected in BHK21 cells assessed as inhibition of virus-induced cytopathogenicity after 3 to 4 days by MTT assay; assay type: functional, cell-based; conditions: BHK-21
[7] = Cytotoxicity against african green monkey Vero 76 cells after 48 to 96 hrs by MTT assay; assay type: cell-based; conditions: chlorocebus sabaeus
[8] = test system: Coxsackievirus B5; test: Antiviral activity against Coxsackie virus type B5 Ohio-1 ATCC VR-29 infected in african green monkey Vero-76 cells assessed as reduction in viral plaque after 3 days by crystal violet staining; assay type: functional, organism-based; conditions: Enterovirus B, Ohio-1 ATCC VR-29, Vero 76, 72 h
Method in brief: (§3)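 Vero-76 monolayers (2×10^5 cells/well) infected for 2 h at 50–100 PFU/well. Unadsorbed virus removed. D-MEM with 1% inactivated FBS, 0.75% methylcellulose and serial compound dilutions added. Incubation at 37 °C for 3 days (CVB-5, HSV-1) or 5 days (RSV). Fixed and stained with 50% ethanol/0.8% crystal violet, then plaques counted. EC50 by linear regression versus untreated controls.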

[9] = test system: Poliovirus 1; test: Antiviral activity against Polio virus type 1 strain sabin ATCC VR-1562 infected in african green monkey Vero-76 cells assessed as reduction in viral plaque after 2 days by crystal violet staining; assay type: functional, cell-based, Human poliovirus 1 strain Sabin; conditions: Enterovirus C, ATCC VR-1562, Vero 76, 48 h
[10] = test system: Vesicular stomatitis Indiana virus; test: Antiviral activity against Vesicular stomatitis virus indiana ATCC VR-1540 infected in african green monkey Vero-76 cells assessed as reduction in viral plaque after 2 days by crystal violet staining; assay type: functional, organism-based; conditions: ATCC VR-1540, Vero 76, 48 h
[11] = test system: Vaccinia virus; test: Antiviral activity against Vaccinia virus Elstree-Lister ATCC VR-1549 infected in african green monkey Vero-76 cells assessed as reduction in viral plaque after 3 days by crystal violet staining; assay type: functional, organism-based; conditions: Orthopoxvirus vaccinia, Elstree-Lister ATCC VR-1549, Vero 76, 72 h
[12] = test system: Human alphaherpesvirus 1; test: Antiviral activity against Herpes simplex virus type 1 KOS ATCC VR-1493 infected in african green monkey Vero-76 cells assessed as reduction in viral plaque after 3 days by crystal violet staining; assay type: functional, organism-based; conditions: Human alphaherpesvirus 1, KOS ATCC VR1493, Vero 76, 72 h; method in brief: as §3
[13] = test system: Mammalian orthoreovirus 1; test: Antiviral activity against Reovirus 1 3651 ATCC VR-214 infected in BHK21 cells assessed as inhibition of virus-induced cytopathogenicity after 3 to 4 days by MTT assay; assay type: functional, organism-based; conditions: Mammalian orthoreovirus 1, 3651 ATCC VR-214, BHK-21; method in brief: as §2
[14] = Antiviral activity against Human respiratory syncytial virus A2 ATCC VR-1540 infected in african green monkey Vero-76 cells assessed as reduction in viral plaque after 5 days by crystal violet staining; assay type: functional, cell-based; conditions: ATCC VR-1540, Vero 76, 120 h; method in brief: as §3

SMILES | CC50 at 96 h [1] [µM] | EC50 [2] [µM] | CC50 [3] [µM] | EC50 [4] [µM] | CC50 [5] [µM] | EC50 [6] [µM] | CC50 [7] [µM] | EC50 [8] [µM] | EC50 [9] [µM] | EC50 [10] [µM] | EC50 [11] [µM] | EC50 [12] [µM] | EC50 [13] [µM] | EC50 [14] [µM]
CC(=O)c1ccc2[nH]c(-c3ccoc3)nc2c1 | > 100 | > 100 | ≥ 100 | 22 | 98 | > 98 | > 100 | > 100 | > 100 | > 100 | > 100 | > 100 | – | –
COc1ccc(-c2nc3cc(C(C)=O)ccc3[nH]2)c(OC)c1 | 50 | > 50 | 73 | 21 | 50 | > 50 | > 100 | > 100 | > 100 | – | > 100 | – | – | –
CC(=O)c1ccc2c(c1)nc(-c1ccccn1)n2C1CCCCC1 | 70 | > 70 | > 100 | > 100 | ≥ 100 | > 100 | > 90 | > 90 | > 90 | > 90 | > 90 | > 90 | – | –
C/C(=N\O)c1ccc2[nH]c(-c3ccc(Cl)cc3)nc2c1 | 20 | > 20 | 37 | 18 | 33 | > 33 | – | – | – | – | – | – | – | –
COc1ccc(-c2nc3cc(C(C)=O)ccc3[nH]2)cc1 | 24 | > 24 | 58 | > 58 | 40 | > 40 | > 100 | > 100 | > 100 | – | > 100 | – | – | –
C/C(=N\NC(N)=S)c1ccc2[nH]c(-c3ccc(Cl)cc3)nc2c1 | 2 | > 2 | > 100 | 0.85 | > 100 | > 100 | > 100 | > 100 | > 100 | > 100 | > 100 | – | > 100 | –
COc1ccc(-c2nc3cc(/C(C)=N/NC(N)=O)ccc3n2C2CCCCC2)c(OC)c1 | 23 | > 23 | 36 | 22 | 19 | > 19 | 20 | > 20 | > 20 | – | > 20 | > 20 | – | –
C/C(=N\NC(N)=O)c1ccc2[nH]c(-c3ccc(Cl)cc3)nc2c1 | – | – | > 100 | > 100 | > 100 | > 100 | > 100 | > 100 | > 100 | > 100 | > 100 | > 100 | > 100 | > 100
CC(=O)c1ccc2[nH]c(-c3ccc(C(F)(F)F)cc3)nc2c1 | – | – | > 100 | 15 | > 100 | > 100 | > 100 | > 100 | > 100 | > 100 | > 100 | > 100 | > 100 | > 100
C/C(=N\NC(N)=O)c1ccc2[nH]c(-c3ccccc3)nc2c1 | – | – | > 100 | 50 | > 100 | > 100 | > 100 | > 100 | > 100 | > 100 | > 100 | > 100 | > 100 | > 100
COc1ccc(-c2nc3cc(/C(C)=N/NC(N)=O)ccc3[nH]2)c(OC)c1 | 21 | ≥ 21 | > 100 | 2.55 | ≥ 100 | > 100 | 80 | > 80 | > 80 | > 80 | 80 | – | > 100 | –
CC(=O)c1ccc2c(c1)nc(-c1ccoc1)n2C1CCCCC1 | 63 | > 63 | > 100 | > 100 | 77 | > 77 | 80 | > 80 | > 80 | – | > 80 | > 80 | – | –
C/C(=N\NC(N)=S)c1ccc2[nH]c(-c3ccc(C(F)(F)F)cc3)nc2c1 | 2 | > 2 | 5 | > 1.8 | 5 | > 5 | 22 | > 22 | > 22 | – | – | – | – | –
COc1ccc(-c2nc3cc(/C(C)=N/NC(N)=S)ccc3[nH]2)cc1 | 5 | > 5 | 13 | 1.85 | 13 | > 13 | > 100 | > 100 | > 100 | > 100 | > 100 | – | > 13 | –
C/C(=N\NC(N)=O)c1ccc2c(c1)nc(-c1ccc(Cl)cc1)n2C1CCCCC1 | – | – | > 100 | > 100 | > 100 | > 100 | > 100 | > 100 | > 100 | > 100 | > 100 | > 100 | > 100 | > 100
